Assay results reported in ChEMBL document CHEMBL4831560, “Design, Synthesis, and Biological Evaluation of APN and AKT Dual-Target Inhibitors” (ACS Med Chem Lett, 2021).
Activity calls are given as the source filed them. The calls are words filed in the database; no cut-off is given here.

Key:
Aminopeptidase N = target: T1, Aminopeptidase N (Sus scrofa, UniProt P15145); experiment: Inhibition of APN in pig kidney microsomes assessed as reduction in p-nitroanilide release using L-leu-p-nitroanilide as substrate incubated for 30 mins by UV absorption based analysis
T1 sequence (P15145 whole entry): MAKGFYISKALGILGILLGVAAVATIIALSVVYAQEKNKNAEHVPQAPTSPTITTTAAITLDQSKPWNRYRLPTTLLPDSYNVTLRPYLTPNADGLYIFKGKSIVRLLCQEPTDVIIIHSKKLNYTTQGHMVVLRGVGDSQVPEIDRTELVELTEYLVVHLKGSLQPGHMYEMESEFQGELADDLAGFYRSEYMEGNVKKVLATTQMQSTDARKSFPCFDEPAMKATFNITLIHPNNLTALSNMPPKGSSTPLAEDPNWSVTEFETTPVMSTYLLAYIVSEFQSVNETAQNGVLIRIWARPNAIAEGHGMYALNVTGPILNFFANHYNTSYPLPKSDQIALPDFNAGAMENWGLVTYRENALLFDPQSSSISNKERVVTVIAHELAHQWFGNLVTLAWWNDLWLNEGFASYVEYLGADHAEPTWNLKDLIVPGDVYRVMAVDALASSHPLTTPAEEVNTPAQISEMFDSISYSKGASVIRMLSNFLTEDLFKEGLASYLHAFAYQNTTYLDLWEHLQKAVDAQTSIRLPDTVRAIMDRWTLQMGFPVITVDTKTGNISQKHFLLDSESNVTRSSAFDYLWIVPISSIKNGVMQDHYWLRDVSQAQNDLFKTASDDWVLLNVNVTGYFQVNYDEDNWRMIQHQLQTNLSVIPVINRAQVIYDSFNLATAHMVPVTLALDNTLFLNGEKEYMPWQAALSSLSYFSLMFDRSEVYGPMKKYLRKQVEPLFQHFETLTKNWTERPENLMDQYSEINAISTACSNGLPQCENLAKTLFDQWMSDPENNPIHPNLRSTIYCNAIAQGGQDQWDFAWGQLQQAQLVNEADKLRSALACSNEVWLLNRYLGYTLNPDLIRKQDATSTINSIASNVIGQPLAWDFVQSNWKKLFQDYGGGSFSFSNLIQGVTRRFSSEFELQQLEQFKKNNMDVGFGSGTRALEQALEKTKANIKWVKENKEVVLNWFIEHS

[1] = target: T2, RAC-alpha serine/threonine-protein kinase (Homo sapiens, UniProt P31749); conditions: dose 200.0 nM, time 40.0 min
T2 sequence (P31749 whole entry): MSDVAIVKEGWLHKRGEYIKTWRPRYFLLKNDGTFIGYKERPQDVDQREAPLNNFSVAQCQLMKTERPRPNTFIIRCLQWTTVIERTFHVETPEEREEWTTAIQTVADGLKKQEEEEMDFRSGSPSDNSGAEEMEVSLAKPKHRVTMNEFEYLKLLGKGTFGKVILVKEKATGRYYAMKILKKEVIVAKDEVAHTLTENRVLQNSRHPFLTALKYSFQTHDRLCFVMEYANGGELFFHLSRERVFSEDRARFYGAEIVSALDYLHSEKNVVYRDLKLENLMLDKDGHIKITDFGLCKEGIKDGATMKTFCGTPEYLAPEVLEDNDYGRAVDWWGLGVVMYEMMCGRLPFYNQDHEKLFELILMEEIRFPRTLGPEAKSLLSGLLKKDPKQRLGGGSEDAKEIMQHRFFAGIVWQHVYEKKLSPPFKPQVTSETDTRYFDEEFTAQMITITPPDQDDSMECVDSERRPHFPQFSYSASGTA

NCI-H1975 = experiment: Antiproliferative activity against human NCI-H1975 cells assessed as reduction in cell viability incubated for 72 hrs by MTT assay; assay type: functional, cell-based; conditions: NCI-H1975, 72 h
MCF7 = experiment: Antiproliferative activity against human MCF7 cells assessed as reduction in cell viability incubated for 72 hrs by MTT assay; assay type: functional, cell-based; conditions: MCF7, 72 h
AGS = experiment: Antiproliferative activity against human AGS cells assessed as reduction in cell viability incubated for 72 hrs by MTT assay; assay type: functional, cell-based
HUVEC = experiment: Anti-angiogenic activity against HUVEC cells assessed as inhibition of tubular structure formation at 10 uM […] by Matrigel based phase contrast microscopic analysis; assay type: functional, cell-based; conditions: Homo sapiens
[2] = target: T2, RAC-alpha serine/threonine-protein kinase; experiment: Inhibition of AKT1 (unknown origin) incubated for 40 mins in presence of ATP by Kinase-Glo reagent based luminescence analysis
[3] = target: T3, Aminopeptidase N (Sus scrofa) (UniProt P15145); experiment: Potency index, ratio of bestatin IC50 to test compound IC50 for inhibition of APN in pig kidney microsomes assessed as reduction in p-nitroanilide release using L-leu-p-nitroanilide as substrate incubated for 30 mins by UV absorption based analysis
T3 sequence (whole entry): T1 sequence (P15145 whole entry)

[4] = target: T4, Serine/threonine-protein kinase AKT (Homo sapiens) (UniProt P31751+Q9Y243+P31749); experiment: Inhibition of AKT in human AGS cells assessed as inhibition of GSK3beta phosphorylation up to 10 uM by immunoblot analysis; assay type: cell-based; conditions: dose microM <=10, time 2-6 hrs, TDE = time-dependent effect
T4 sequence (P31749 whole entry, looked up): as the sequence (P31749 whole entry) above
T4 sequence (P31751 whole entry, looked up): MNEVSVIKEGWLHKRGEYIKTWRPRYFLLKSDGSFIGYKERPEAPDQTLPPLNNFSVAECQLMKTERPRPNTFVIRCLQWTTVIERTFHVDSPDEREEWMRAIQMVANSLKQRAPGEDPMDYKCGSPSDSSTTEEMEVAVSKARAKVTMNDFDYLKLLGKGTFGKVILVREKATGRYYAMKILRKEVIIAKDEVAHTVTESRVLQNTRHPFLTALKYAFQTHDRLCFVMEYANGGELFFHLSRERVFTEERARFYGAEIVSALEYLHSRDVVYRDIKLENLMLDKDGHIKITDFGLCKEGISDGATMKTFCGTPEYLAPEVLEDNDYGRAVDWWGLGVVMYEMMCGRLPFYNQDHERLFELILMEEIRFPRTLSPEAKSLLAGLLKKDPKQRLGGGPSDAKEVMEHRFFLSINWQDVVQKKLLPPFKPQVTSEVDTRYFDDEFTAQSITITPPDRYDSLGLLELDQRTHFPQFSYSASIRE
T4 sequence (Q9Y243 whole entry, looked up): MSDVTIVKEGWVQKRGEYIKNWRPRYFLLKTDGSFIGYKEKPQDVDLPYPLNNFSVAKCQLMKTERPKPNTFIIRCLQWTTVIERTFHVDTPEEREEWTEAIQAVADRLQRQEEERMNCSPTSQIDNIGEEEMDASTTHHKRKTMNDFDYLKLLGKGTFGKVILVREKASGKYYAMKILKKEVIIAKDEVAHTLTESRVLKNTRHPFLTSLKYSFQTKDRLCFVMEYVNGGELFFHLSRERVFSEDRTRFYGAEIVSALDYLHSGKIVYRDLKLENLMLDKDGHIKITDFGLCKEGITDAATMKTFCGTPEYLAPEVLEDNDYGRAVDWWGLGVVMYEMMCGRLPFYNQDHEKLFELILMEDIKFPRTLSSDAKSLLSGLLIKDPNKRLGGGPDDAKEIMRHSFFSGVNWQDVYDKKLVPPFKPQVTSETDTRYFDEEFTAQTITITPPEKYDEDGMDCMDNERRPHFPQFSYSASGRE
Procedure, shortened: (§1)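 Western blot in AGS cells treated with DMSO or compound at 2 or 10 μM for 2 or 6 h. Phospho-GSK3β was probed with β-actin as loading control and blots were quantified. Three independent experiments were run, with Student's two-tailed t test against control.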

[5] = target: T4, Serine/threonine-protein kinase AKT (Homo sapiens); experiment: Inhibition of AKT in human AGS cells assessed as inhibition of GSK3beta phosphorylation incubated for up to 6 hrs by immunoblot analysis; assay type: cell-based; conditions: dose 2-10 µM, time hrs <=6; procedure, shortened: as §1

Compound | IC50 (Aminopeptidase N) | inhibition [1] | also measured
CC(C)C[C@H](NC(=O)[C@@H](O)[C@H](N)Cc1ccccc1)C(=O)O [UBENIMEX] |  |  | IC50 (NCI-H1975): > 200 µM; IC50 (MCF7): > 200 µM; IC50 (AGS): > 200 µM; Activity (HUVEC): Active
NC1(C(=O)N[C@@H](C(=O)NO)c2ccccc2)CCN(c2ncnc3[nH]ccc23)CC1 | 960 nM | 60% | IC50 [2]: 121 nM; IC50 (NCI-H1975): 20.3 µM; IC50 (MCF7): 24.8 µM; IC50 (AGS): 30.7 µM; Activity (HUVEC): Active
NC1(C(=O)N[C@@H](Cc2c[nH]c3ccccc23)C(=O)NO)CCN(c2ncnc3[nH]ccc23)CC1 | 127000 nM | 5% | 
COc1ccc(Cn2ccc3ccc(C(=O)NO)cc32)cc1 |  |  | Activity (HUVEC): inactive
NC1(C(=O)N[C@H](Cc2ccccc2)C(=O)NO)CCN(c2ncnc3[nH]ccc23)CC1 | 670 nM | 21% | 
NC1(C(=O)N[C@@H](CCO)c2ccc(Cl)cc2)CCN(c2nc[nH]c3nccc2-3)CC1 [CAPIVASERTIB] |  |  | IC50 (NCI-H1975): 2.7 µM; IC50 (MCF7): 4.2 µM; IC50 (AGS): 9.6 µM; Activity (HUVEC): inactive
NC1(C(=O)N[C@H](C(=O)NO)c2ccccc2)CCN(c2ncnc3[nH]ccc23)CC1 | 1490 nM | 35% | 
O=C(NO)[C@@H](Cc1ccccc1)NC(=O)N1CCN(c2ncnc3[nH]ccc23)CC1 | 260 nM | 11% | 
O=C(NO)[C@H](NC(=O)N1CCN(c2ncnc3[nH]ccc23)CC1)c1ccccc1 | 1040 nM |  | 
NC1(C(=O)N[C@H](Cc2c[nH]c3ccccc23)C(=O)NO)CCN(c2ncnc3[nH]ccc23)CC1 | 4160 nM | 3% | 
NC1(C(=O)N[C@@H](Cc2ccccc2)C(=O)NO)CCN(c2ncnc3[nH]ccc23)CC1 | 159000 nM | 2% | 

Continued, in another order:

IC50 (Aminopeptidase N) | inhibition [1] | Compound | also measured
470 nM | 6% | CC(C)[C@@H](NC(=O)C1(N)CCN(c2ncnc3[nH]ccc23)CC1)C(=O)NO | 
210 nM | 29% | CC(C)C[C@@H](NC(=O)N1CCN(c2ncnc3[nH]ccc23)CC1)C(=O)NO | 
50 nM | 2% | CC(C)C[C@@H](NC(=O)C1CCN(c2ncnc3[nH]ccc23)CC1)C(=O)NO | Ratio IC50 [3]: 70
210 nM | 43% | CC(C)C[C@@H](NC(=O)C1(N)CCN(c2ncnc3[nH]ccc23)CC1)C(=O)NO | inhibition [4]: Tde; IC50 [2]: 270 nM; IC50 (NCI-H1975): 27.4 µM; IC50 (MCF7): 32.7 µM; IC50 (AGS): 52.4 µM; Activity (HUVEC): Active; inhibition [5]: Dose-Dependent Effect
710 nM | 7% | O=C(N[C@H](Cc1ccccc1)C(=O)NO)C1CCN(c2ncnc3[nH]ccc23)CC1 | 
710 nM | 4% | CC(C)C[C@@H](NC(=O)NC1CCN(c2ncnc3[nH]ccc23)CC1)C(=O)NO | 
32400 nM | 7% | CC(C)C[C@H](NC(=O)C1(N)CCN(c2ncnc3[nH]ccc23)CC1)C(=O)NO | 
900 nM | 7% | O=C(NC1CCN(c2ncnc3[nH]ccc23)CC1)N[C@H](Cc1ccccc1)C(=O)NO | 
140000 nM | 5% | CC(C)[C@H](NC(=O)C1(N)CCN(c2ncnc3[nH]ccc23)CC1)C(=O)NO | 
5400 nM |  | O=C(NC1CCN(c2ncnc3[nH]ccc23)CC1)N[C@@H](C(=O)NO)c1ccccc1 | 
390 nM |  | O=C(N[C@@H](C(=O)NO)c1ccccc1)C1CCN(c2ncnc3[nH]ccc23)CC1 | 
